Most compounds without a hit are left out; they make up all but 4.5% or so of the library.
PERK inh: blocks human PERK kinase; Q9NZJ5; CHO PERK-DD fusion, SEAP luminescence translation reporter; inhibition, % at 5.6 µM; actives 0.17% (n = 220,000);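 active = inhibition above the mean inhibition of all tested compounds plus 3 SD, set separately per screening campaign, cut at about 2.9% in these data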;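 also: PERK kinase domain activated by AP20187 dimerizer at 100 nM; 0% = DMSO with dimerizer and 100% = rapamycin at 8.4 µM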
Target sequence (Q9NZJ5 whole entry, looked up, the tested form may be a part): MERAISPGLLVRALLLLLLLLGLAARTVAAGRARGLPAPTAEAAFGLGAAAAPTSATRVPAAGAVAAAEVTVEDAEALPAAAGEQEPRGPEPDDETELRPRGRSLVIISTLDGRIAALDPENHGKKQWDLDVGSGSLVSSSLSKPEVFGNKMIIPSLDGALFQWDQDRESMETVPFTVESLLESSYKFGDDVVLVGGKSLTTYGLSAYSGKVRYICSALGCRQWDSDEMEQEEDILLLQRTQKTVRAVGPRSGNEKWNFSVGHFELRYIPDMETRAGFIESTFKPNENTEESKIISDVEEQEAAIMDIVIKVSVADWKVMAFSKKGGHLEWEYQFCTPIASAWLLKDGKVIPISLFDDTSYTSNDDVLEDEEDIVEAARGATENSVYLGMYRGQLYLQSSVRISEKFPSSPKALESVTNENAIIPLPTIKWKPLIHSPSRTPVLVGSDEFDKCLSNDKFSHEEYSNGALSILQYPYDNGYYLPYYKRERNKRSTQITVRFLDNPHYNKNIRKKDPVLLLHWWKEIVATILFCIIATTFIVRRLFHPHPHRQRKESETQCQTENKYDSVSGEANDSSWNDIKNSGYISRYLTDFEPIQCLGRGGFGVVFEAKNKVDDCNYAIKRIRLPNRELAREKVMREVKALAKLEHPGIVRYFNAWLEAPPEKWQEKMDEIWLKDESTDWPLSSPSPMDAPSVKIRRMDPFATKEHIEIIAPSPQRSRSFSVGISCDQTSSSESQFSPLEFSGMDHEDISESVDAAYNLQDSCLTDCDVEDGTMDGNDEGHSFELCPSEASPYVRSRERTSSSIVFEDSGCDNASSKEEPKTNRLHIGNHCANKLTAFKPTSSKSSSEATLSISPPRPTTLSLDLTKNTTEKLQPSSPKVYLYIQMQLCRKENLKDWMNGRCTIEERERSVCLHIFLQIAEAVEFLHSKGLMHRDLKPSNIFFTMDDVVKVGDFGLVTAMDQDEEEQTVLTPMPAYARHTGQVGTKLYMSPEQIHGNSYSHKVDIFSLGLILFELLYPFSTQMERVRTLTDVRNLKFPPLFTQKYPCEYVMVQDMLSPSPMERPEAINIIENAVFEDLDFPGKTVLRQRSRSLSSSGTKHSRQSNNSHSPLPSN
Mdm2 ligase inh: blocks human Mdm2 ubiquitin ligase activity. cell-based MDM2 ubiquitination luciferase reporter, 2 h; 0 = plate control, 100 = twice control, blank-subtracted. signal enhancement, % at 5 µM. actives 0.11% (n = 210,000). AID 1230;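 active = signal enhancement of 30% or more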;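 also: luminescence tracks abundance of the self-degrading MDM2-luciferase fusion protein; higher signal means inhibition of MDM2 E3 ligase activity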
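Assay system: mammalian cells stably expressing self-ubiquitinating, self-degrading MDM2 E3–luciferase fusion. Quantity: 2000 cells in each well. Medium: DMEM culture medium. Compound dosing: single-point 5 µM. Timing: cell settling 4 h, compound treatment 2 h, both 37 °C. Technique: luciferase luminescence. Read-out basis: percent signal gain over controls, blank-subtracted. Benchmarks: plate controls and plate blanks.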
STAT1 activator: STAT1 signaling activation. NIH 3T3 STAT1-luciferase reporter, IFN-gamma, luminescence; 100% = IFN-gamma alone, no compound. activation (% of control), % at 5.5 µM. actives 2.6% (n = 200,000). AID 932;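 active = activation above the screen-wide mean activation plus 3 SD, cut at about 130% in these data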;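 also: raw ratio to IFN-gamma control signal so 100% means no change and 0% no light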
APP 5'UTR act: APP 5'UTR luciferase reporter activation | activation, % at 2 µM | AID 1276 | SH-SY5Y APP 5'UTR luciferase reporter, luminescence; zero percent = DMSO vehicle wells | actives 1% (n = 190,000);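 active = activation above a set limit, based on mean plus 3 SD of controls, cut at about 140% in these data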
AHR act: human AHR activation | activation, % at 5 µM | AHR-responsive luciferase reporter cells, luminescence | actives 2.5% (n = 320,000) | P35869; in the data active = activation above about 47%;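 also: 0% = vehicle wells and 100% = reference agonist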
NF-kB expr up: NF-kB expression increase, human neuronal cells; NF-kB reporter expression; hits give high values; fold change at 12.5 µM; actives 1.6% (n = 190,000); AID 1239; in the data active = fold change above about 3.3
The depositor's hits bear a star; x = no result shown.

SMILES | PERK inh | Mdm2 ligase inh | STAT1 activator | APP 5'UTR act | AHR act | NF-kB expr up
Clc1ccc(Sc2cnc3ccccc3n2)cc1 | 2 | 4 | 114 | 12 | -1 | 2.8
CCOC(=O)c1c(C)[nH]c(O)c1C=Nc1ccc(Cl)cc1 | 1 | -11 | 115 | 5 | 77* | 0.76
C[C@]12CCC[C@H](O1)c1c(cc3c(c1O)C(=O)c1c(O)cc(O)cc1C3=O)O2 | x | x | x | x | 20 | x
Oc1cccc2ccc(/C=C/c3c(F)cccc3Cl)nc12 | -1 | 3 | 97 | 136* | 41 | 5.4*
COc1ccc(C(=O)Nc2cc(OC)c(Cl)cc2Cl)cc1 | 1 | -3 | 117 | 9 | 50* | 1.5
Cc1nnc(SCC(=O)c2cc(C)n(C3CC3)c2C)s1 | 0 | -22 | 136* | 65 | -3 | 2.6
COc1ccc(NC(=O)c2cnc3sccn3c2=O)cc1 | 0 | -16 | 123 | 77 | 42 | 2.2
O=C(Nc1nc2ccccc2[nH]1)C1CCC1 | -1 | -1 | 127 | 38 | 14 | 0.95
CCc1cc2c(=O)n(CC(C)C)cnc2s1 | 0 | -2 | 128 | 32 | 4 | 1.5
Cc1ccc(C2NC(=O)c3c(sc4c3CCN(C)C4)N2)s1 (stereo not drawn) | 0 | -19 | 138* | 10 | 38 | 1.2
COc1cccc(C(=O)N=c2sc3cc(S(C)(=O)=O)ccc3n2C)c1 | 1 | -1 | 132* | 114 | -5 | 1.1
Nn1c(-c2ccccn2)nnc1-c1ccccn1 | -1 | -11 | 125 | 20 | 5 | 1.4
CC1CN(C(=O)c2ccc(Br)c(S(=O)(=O)N3CCOCC3)c2)CC(C)O1 (stereo not drawn) | x | x | x | x | 1 | x
CCOC(=O)c1c(NC(=O)CSc2c[nH]c3ccccc23)sc2c1CCCC2 | 0 | x | 101 | -10 | 17 | 3.2
CCNC(=O)c1ccccc1-c1nc(-c2ccccc2OC)no1 | -1 | -14 | x | x | 34 | x
Cc1ccc(C(=O)CSc2nnc(C(C)C)n2C)cc1C | 0 | 2 | 118 | 15 | 18 | 3.4*
CCc1ccc(NC(=O)C2CCN(S(=O)(=O)c3cccs3)CC2)cc1 | x | x | x | x | 6 | x
CCN(CC)C(=O)CSc1nc2ncc(Br)cc2[nH]1 | -1 | -23 | 106 | -5 | 63* | 1.1
COc1ccc(/C=N/NC(=O)c2ccccc2OC)cc1COc1ccc(C)cc1 | x | x | x | x | 47* | x
O=C(COC(=O)CCc1nc2ccccc2s1)NC(=O)NCc1ccco1 | 1 | -29 | 107 | -1 | -1 | 1.1
Cc1cccc(/C=C(\C(=O)C(=O)O)c2ccc3ccccc3n2)c1 | 0 | -10 | 148* | 25 | 15 | 1
COc1cc(CCC(=O)OCC(=O)NCCc2ccc(S(N)(=O)=O)cc2)cc(OC)c1OC | x | x | x | x | -1 | x
COc1ccc(NC(=O)N2CCN(c3ccc([N+](=O)[O-])cc3)CC2)cc1OC | 0 | -9 | 90 | 4 | 0 | 0.87
Cc1ccc(OCC(=O)NCC(=O)Nc2ccc(F)cc2)c([N+](=O)[O-])n1 | 0 | -4 | 104 | 3 | 3 | 1.1
Cc1ccc2c(c1)C1CN(C)CCC1N2Sc1ccccc1[N+](=O)[O-] (stereo not drawn) | 0 | x | x | x | 3 | x
SMILES | PERK inh | Mdm2 ligase inh | STAT1 activator | APP 5'UTR act | AHR act | NF-kB expr up
COc1cc(C=O)ccc1OC(=O)Nc1ccccc1 | x | x | x | x | 3 | x
COc1cc(NC(=O)c2ccno2)cc(C(=O)Nc2cccc(C(F)(F)F)c2)c1 | x | 11 | x | x | 64* | x
COc1ccc(N2CCN(C(=O)Cn3ncc4c([nH]c5ccccc54)c3=O)CC2)cc1 | x | x | x | x | 2 | x
CCN(CC)S(=O)(=O)c1cc(C(=O)NC2CCCCC2)ccc1C | 0 | -19 | 129* | 106 | 8 | 2
COc1ccc(OC)c(Nc2nc(-c3sc(NC(=O)CC(C)C)nc3C)cs2)c1 | -1 | -17 | 98 | 1 | 73* | 1
COC(=O)C(C)Sc1ncnc2c1nnn2-c1ccc(F)cc1 (stereo not drawn) | 1 | -18 | 137* | 14 | 3 | 1.5
COc1cc(NC(=O)c2ccc(Br)cc2)c(OC)cc1NC(=O)c1ccccc1 | x | x | x | x | 63* | x
O=C(CCN1C(=O)c2ccccc2C1=O)Nc1ccc(F)cc1 | 1 | -15 | 99 | -6 | -6 | 1
CN1CCSc2ccc(C(=O)NCc3ccccc3)cc21 | x | x | x | x | 62* | x
Nc1ccccc1Nc1cccc(C(F)(F)F)c1 | 0 | 3 | 129* | -7 | 3 | 0.76
CCOC(=O)c1c(C)oc2c1c(C(c1cccnc1)N1CCCCC1)c(O)c1ccccc12 (stereo not drawn) | -1 | -9 | 101 | 79 | 18 | 6.6*
COc1ccc(OC)c(Nc2nc(-c3sc(C)nc3C)cs2)c1 | -1 | -11 | 101 | -4 | 34 | 0.63
CCC(Cc1ccccc1)NC(=O)c1ccc2nc(N3CCOCC3)sc2c1 (stereo not drawn) | x | x | x | x | 59* | x
COc1cc(OC)c(NC(=O)CCc2ccccc2)cc1Cl | 0 | -6 | 104 | 5 | 50* | 1.4
O=C(Nc1cnc2sccn2c1=O)c1ccccc1Cl | 0 | -19 | 140* | 74 | 37 | 2.4
O=C(Nc1ccc(Br)c(Cl)c1)c1ccco1 | 0 | -4 | 135* | 81 | 75* | 2.6
CC1Cc2c([nH]c3ccccc23)C2c3ccccc3CN12 (stereo not drawn) | x | x | x | x | 57* | x
O=[N+]([O-])c1cccc(S(=O)(=O)Nc2ccc(-c3ccc(N4CCOCC4)nn3)cc2)c1 | x | x | x | x | -1 | x
COC(=O)c1cc(OC)c(OC)cc1NC(=O)c1oc2ccccc2c1C | 1 | x | 106 | 11 | x | x
C=C(C)CN(CC)C(=O)CSc1nc(O)cc(=O)n1C1CCCC1 | 0 | -7 | 97 | 13 | 0 | 1.2
COc1ccc(CN(C(=O)c2oc3ccc(F)cc3c2C)C2CCS(=O)(=O)C2)cc1 (stereo not drawn) | x | x | x | x | 0 | x
O=C(CN1C(=O)CCC1=O)Nc1nc(-c2ccc(Cl)s2)cs1 | 1 | -6 | 93 | 3 | 78* | 0.75
CCc1cnccc1CCC(=O)Nc1ccccc1C | x | x | x | x | 24 | x
O=C(CNS(=O)(=O)c1cccc(Cl)c1)Nc1ccc(-c2nc3ccccc3s2)cc1 | 0 | -16 | 145* | 129 | 34 | 1.9
Cc1cc(NC(=O)COC(=O)c2cnccn2)ccc1Br | x | x | x | x | 7 | x
SMILES | PERK inh | Mdm2 ligase inh | STAT1 activator | APP 5'UTR act | AHR act | NF-kB expr up
COc1ccccc1NC(C)=O | 1 | 15 | 100 | -14 | 0 | 1.4
CC(=O)n1c2ccccc2c2nc3ccccc3nc21 | x | x | x | x | 40 | x
Cn1c(/C(C#N)=C/Nc2ccccn2)nc2ccccc21 | -1 | -2 | 101 | -4 | 118* | 0.89
Cn1c(=O)c(=O)n(C)c2cc([N+](=O)[O-])c(N3CCOCC3)cc21 | x | x | x | x | 9 | x
O=C(Nc1ccsc1C(=O)O)c1ccc(Cl)cc1 | x | x | x | x | 36 | x
Cc1ccc2oc(C(=O)Nc3nnc(C)s3)c(C)c2c1 | 1 | -26 | 141* | 8 | 12 | 4.7*
COc1ccc(C(=O)Nc2ccc(/C(C)=N/NC(=O)c3ccccc3O)cc2)cc1OC | 0 | x | 129* | 13 | 7 | 0.77

Compound activity (PubChem BioAssay)
